Shown are actives, neighbours in structure and some others; about 2.1% of the full set was active somewhere.
SR-BI uptake up – enhances SR-BI lipid uptake from DiI-HDL. CHO ldlA[mSR-BI] cells, DiI-HDL uptake fluorescence, 3 h; 100 = double the neutral-control signal. activation, % at 12.5 µM. hit rate 0.096% among 320,000. AID 504775;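 active = mean replicate activation of at least 60% and every replicate at or above 60%; inconclusive = mean or all-replicate condition met, but not both; inactive = mean below 60% and not all replicates reaching 60%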
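Material: SR-BI-overexpressing, LDLR-lacking CHO cells | Dosing: Single compound concentration, delivered by pin transfer | Probe or stimulus: Labelled HDL, 10 µg/mL | Signal: Bottom-read cell fluorescence after medium removal, ex 550/em 595 nm | Schedule: 3 h, 37 °C | Evaluation: HDL uptake via cellular fluorescence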
dFosB act – mouse delta FosB homodimer activation | hit rate 0.99% among 340,000 | purified delta FosB, TAMRA-CDK5 oligo fluorescence polarization; percent of positive-control signal above neutral wells | P13346 | activation, % at 25 µM;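 active = mean activation above about 17%, with every replicate also reaching it, limit read from the data, passing the limit was not always enough; inconclusive = only one of the two conditions met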
Target sequence (P13346 whole entry, looked up): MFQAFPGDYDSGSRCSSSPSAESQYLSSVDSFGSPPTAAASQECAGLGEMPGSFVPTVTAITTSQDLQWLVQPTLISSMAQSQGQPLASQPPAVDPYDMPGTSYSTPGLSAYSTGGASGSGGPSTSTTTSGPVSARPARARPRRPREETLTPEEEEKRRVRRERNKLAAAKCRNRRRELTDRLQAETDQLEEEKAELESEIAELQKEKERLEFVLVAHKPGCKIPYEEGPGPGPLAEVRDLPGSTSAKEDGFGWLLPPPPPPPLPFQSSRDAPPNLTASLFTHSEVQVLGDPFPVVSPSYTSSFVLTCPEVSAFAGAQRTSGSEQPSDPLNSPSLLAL
SR-BI DiI inh – inhibitors of mouse SR-BI mediated HDL lipid uptake; ldlA[mSR-BI] CHO cells, DiI-HDL uptake fluorescence, 3 h; inhibition, % at 12.5 µM; hit rate 0.96% among 320,000;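 active = mean replicate inhibition of at least 70% and a set share of replicates each scoring 70 or more; inconclusive = meets just one of the two criteria; inactive = fails both criteria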
CDK5 p35 inh – blocks human CDK5/p35 kinase activity; Recombinant CDK5/p35, ADP-Glo luminescence, 60 min; inhibition, % at 10 µM; hit rate 0.01% among 330,000;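 active = highest replicate inhibition of at least 50% and at least 75% of replicates reaching 50%; inconclusive = only one of the two criteria met; inactive = both criteria failed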
PKA-R2B act – activates the human PKA-R2B holoenzyme complex. P22694+P31323. PKA-R2B holoenzyme dissociation, Cy5-IP20 fluorescence polarization; R2B truncated from residue 108, S112A mutant; 0% DMSO only, 100% 113 µM cGMP. activation, % at 11.4 µM. hit rate 0.079% among 340,000. AID 504700;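 active = activation above a cutoff set at the mean over all compounds plus 3 SD, cut at about 18% in these data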;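 note: higher means more holoenzyme dissociation and a rise in polarization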
PKA-R1A act – activators of PKA-R1A complex | PKA-R1A dissociation, Cy5-IP20 fluorescence polarization; scaled: DMSO 0%, 113 µM cGMP 100% | AID 504707 | hit rate 0.083% among 340,000 | P00514+P68181 | activation, % at 11.4 µM;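 active = percent activation above the mean of all tested compounds plus 3 SD, cut at about 19% in these data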;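 note: higher means more PKAc released from R1A so a rise in polarization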
DiI quench – DiI fluorescence quenching in cell-free counter-screen; shares compounds with SR-BI DiI inh; cell-free DiI-HDL fluorescence quenching, 30 min; AC50, µM (top dose mostly 35 µM); hit rate 20% among 470;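 active = quenching, a falling signal, with AC50 below a set limit tied to the top valid dose, actives reach about 32 µM in these data; inconclusive = no clear call, values can overlap the other calls; inactive = rising signal, and the rest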
Large screens that a line does not name were inactive (follow-up assays come after a bar, where shown).

COc1ccc(/C(O)=C(\C#N)c2nc3ccccc3n2C)cc1OC	none
CC(=O)c1ccc(N2CCN(C(=O)/C=C/c3ccc(S(=O)(=O)NCc4ccco4)cc3)CC2)cc1	SR-BI DiI inh 88 | DiI quench inactive
COc1cccc(C2C(C#N)=C(N)OC(C(C)(C)C)=C2C#N)c1 (configuration not stated)	none
COc1ccc(OC)c(NC(=O)CSc2nc3scc(C)c3c(=O)[nH]2)c1	none
Cc1ccccc1NC(=O)Cc1nnc(SCC(=O)NC2=NCCS2)n1C	none
O=C1NCCOC(=O)[C@H](Cc2ccc(F)cc2)C/C=C\C[C@@H]1CC(=O)N(CCO)Cc1ccccc1	none | DiI quench inactive
CC1CC(C)CN(S(=O)(=O)c2cccc(C(=O)N3CCN(c4ccc(F)cc4)CC3)c2)C1 (configuration not stated)	none
Cc1ccc2c(c1)C(=O)C(=O)N2CC(=O)Nc1ccc(N2CCOCC2)cc1	none | DiI quench inactive
COc1ccc(C(=O)Nc2ccc(Nc3ccccc3)cc2)cc1[N+](=O)[O-]	none
COc1cc(CCC(=O)Nc2ccc(C)c(S(=O)(=O)N3CCCCCC3)c2)cc(OC)c1OC	SR-BI DiI inh inconclusive
COc1cc(Cl)c(C)cc1NC(=O)COC(=O)c1ccc(CN2CCCC2=O)cc1	none
O=C(OCCNc1ncc(C(F)(F)F)cc1Cl)c1ccc(S(=O)(=O)N2CCOCC2)cc1	SR-BI DiI inh 81.2 | DiI quench inactive
COc1cc(C(=S)N2CCCC2)ccc1OC(=O)c1ccc(Cl)cc1[N+](=O)[O-]	SR-BI DiI inh 112 | DiI quench inactive
O=C(Nc1ccccc1)Nc1sccc1-c1nc2ccccc2s1	none (no result: PKA-R2B act, PKA-R1A act)
CC1(C)CCC(=NNC(N)=S)CC1	none
CCOCCCNC(=O)c1c[nH]c2c(CC)cccc2c1=O	none
O=C(C1=COCCO1)N(Cc1nnc(-c2ccccc2Cl)o1)C1CC1	SR-BI DiI inh inconclusive | DiI quench inactive
CCOc1cccc2sc(N(CCCN(C)C)C(=O)c3ccc(S(=O)(=O)N4CCc5ccccc5C4)cc3)nc12	none
CCOc1ccc(NC(=O)COC(=O)CCN2C(=O)C3CC=CCC3C2=O)cc1OCC (configuration not stated)	none
COc1ccc(C2CC(c3cccs3)=NN2C(=O)CSc2nc(=O)n3cc(C)ccc3n2)cc1 (configuration not stated)	none
Cc1sc2nc(SCC(=O)Nc3cccc(S(N)(=O)=O)c3)[nH]c(=O)c2c1C	none
Cc1cc(C)c(C)c(S(=O)(=O)N2CCN(CC(=O)NC(=O)NCc3ccccc3)CC2)c1C	SR-BI DiI inh 74 | DiI quench inactive
COc1ccc2sc(-c3ccc(N(C)C)cc3)c(C#CC(C)(C)O)c2c1	SR-BI DiI inh 103 | DiI quench 2.9µM
COCCN(C(=O)COC(=O)c1ccccc1Nc1ccccc1)c1c(N)n(Cc2ccccc2)c(=O)[nH]c1=O	SR-BI DiI inh 74 | DiI quench inactive
COc1ccc2c(c1)-c1c(sn(-c3ccc(OC)c(OC)c3)c1=S)C(C)(C)N2	SR-BI DiI inh 107.8 | DiI quench 3.08µM
Cc1cccc(NC(=O)N2C3CCCC2CC(NC(=O)C(C)(C)C)C3)c1 (configuration not stated)	SR-BI DiI inh 76 | DiI quench inactive
O=C(C[C@@H]1C/C=C\C[C@H](NC(=O)OCC2c3ccccc3-c3ccccc32)C(=O)O[C@H](c2ccccc2)CNC1=O)NCCO	none | DiI quench inactive
COc1ccc(C2/C=C\CN(S(=O)(=O)c3ccc(-c4ccccc4)cc3)CC(=O)N2Cc2ccc(F)cc2)cc1 (configuration not stated)	SR-BI DiI inh 81.2 | DiI quench inactive
O=C(NNC(=O)c1cc(Br)ccc1O)c1csc(N2CCOCC2)n1	SR-BI DiI inh 128.0 | DiI quench 1µM
Cc1ccc(NC(=O)c2ccc(OCC3CCCO3)cc2)cc1Cl (configuration not stated)	none (no result: SR-BI uptake up, dFosB act, SR-BI DiI inh, CDK5 p35 inh)
O=C(NNc1c(F)c(F)cc(F)c1F)C1CCN(S(=O)(=O)c2ccccc2F)CC1	SR-BI DiI inh 79 | DiI quench inactive
C/C(=N/NS(=O)(=O)c1ccc(CC(C)C)cc1)c1ccncc1	none
CC(C)(C)c1cc(C(=O)N/N=C/c2ccc(F)cc2)n(-c2ccccc2)n1	none
CCOC(=O)N1CCN(C(=S)NC(=O)c2ccc(Br)cc2)CC1	none
NC(=S)N=Nc1c(O)n(CCCl)c2ccccc12	none (no result: PKA-R2B act, PKA-R1A act)
CCCOc1ccc(C(=O)Nc2ccc(S(=O)(=O)N3C[C@@H]4C[C@@H](C3)c3cccc(=O)n3C4)cc2)cc1	none | DiI quench inactive
O=C(Nc1cccc(Cl)c1)Nc1sccc1-c1nc2ccccc2s1	SR-BI DiI inh 105.5 (no result: PKA-R2B act, PKA-R1A act) | DiI quench inactive
Cc1nc2c(cnn2-c2ccccc2Cl)c(=O)n1-c1ccc(N2CCC(C)CC2)cc1	SR-BI DiI inh 72.4 | DiI quench inactive
Cc1ccc(S(=O)(=O)NC(=O)Nc2ccc(C)cn2)cc1	none
COc1ccc(-n2sc3c(c2=S)-c2cc(OC)ccc2NC3(C)C)cc1	SR-BI DiI inh 108.4 | DiI quench 2.53µM
CCOc1ccc2c(c1)-c1c(ssc1=S)C(C)(C)N2C(=O)c1ccco1	SR-BI DiI inh 73.5 | DiI quench 30.7µM
Cc1ccc(S(=O)(=O)N2CCN(C(=O)CCC(=O)Nc3ccc(Br)c(C)c3)CC2)cc1	none
CCCCn1c(N)c(N(CC(C)C)C(=O)Cc2ccc(S(=O)(=O)N3CCOCC3)s2)c(=O)[nH]c1=O	none
C/C(=N\NC(=O)c1ccccc1[N+](=O)[O-])c1c(O)cc(C)oc1=O	none
Cc1cc(C)nc(N2CCC(C(=O)N3CCN(c4cc(Cl)ccc4C)CC3)CC2)n1	SR-BI DiI inh 102 | DiI quench inactive
CCC(C)Oc1cc(-c2ccnc(Nc3cccc(Cl)c3)n2)ccn1 (configuration not stated)	none
COCCN(C(=O)COC(=O)c1cccc2ccccc12)c1c(N)n(Cc2ccccc2)c(=O)[nH]c1=O	none
COc1ccc2c(c1)-c1c(sn(-c3ccccc3)c1=S)C(C)(C)N2	none
COc1cccc(-c2csc(N3CCN(C(=S)Nc4cccc(C)c4)CC3)n2)c1	SR-BI DiI inh 90 | DiI quench inactive
